In ChEMBL document CHEMBL4627249, “New modification strategy of matrine as Hsp90 inhibitors based on its specific L conformation for cancer treatment” (Bioorg Med Chem, 2020):
Active and inactive are the calls of the source. The rule behind the calls is not given here.

Key:
HeLa [1] = test: Antiproliferative activity against human HeLa cells assessed as reduction in cell viability after 48 hrs by MTT assay; assay type: functional, cell-based
How it was run: (§1)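 HepG2 or HeLa cells in DMEM with 10% FBS and 1% penicillin-streptomycin were preincubated 24 h (37 °C, 5% CO2). They were then exposed for 48 h to 1, 5, 10, 20, 50 and 100 µM, diluted in medium from DMSO stocks. MTT (5 mg/mL, 20 µL) was added for 4 h, formazan dissolved in DMSO, and A490 read. Each concentration was run in triplicate. IC50 is the mean from dose-response curves of at least three independent experiments; cisplatin was the positive control.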

HepG2 = test: Antiproliferative activity against human HepG2 cells assessed as reduction in cell viability after 48 hrs by MTT assay; assay type: functional, cell-based; conditions: HepG2, 48 h; how it was run: as §1
MDA-MB-231 = test: Antiproliferative activity against human MDA-MB-231 cells assessed as reduction in cell viability after 48 hrs by MTT assay; assay type: functional, cell-based; conditions: MDA-MB-231, 48 h
[2] = biological target: T1, Heat shock protein HSP90 (Homo sapiens) (UniProt P07900+P08238)
HeLa [3] = test: Cell cycle arrest in human HeLa cells assessed as accumulation of cells at S phase at 10 uM after 48 hrs by RNase/PI-staining based flow cytometric analysis (reference value: 17.24 %); assay type: functional
HeLa [4] = test: Cell cycle arrest in human HeLa cells assessed as accumulation of cells at G0/G1 phase at 5 uM after 48 hrs by RNase/PI-staining based flow cytometric analysis (reference value: 71.07 %); assay type: functional
HeLa [5] = test: Cell cycle arrest in human HeLa cells assessed as accumulation of cells at S phase after 48 hrs by RNase/PI-staining based flow cytometric analysis; assay type: functional
HeLa [6] = test: Cell cycle arrest in human HeLa cells assessed as accumulation of cells at G0/G1 phase at 10 uM after 48 hrs by RNase/PI-staining based flow cytometric analysis analysis (reference value: 71.07 %); assay type: functional
HeLa [7] = test: Cell cycle arrest in human HeLa cells assessed as accumulation of cells at G0/G1 phase at 20 uM after 48 hrs by RNase/PI-staining based flow cytometric analysis (reference value: 71.07 %); assay type: functional
HeLa [8] = test: Cell cycle arrest in human HeLa cells assessed as accumulation of cells at S phase at 5 uM after 48 hrs by RNase/PI-staining based flow cytometric analysis (reference value: 17.24 %); assay type: functional
HeLa [9] = test: Cell cycle arrest in human HeLa cells assessed as accumulation of cells at S phase at 20 uM after 48 hrs by RNase/PI-staining based flow cytometric analysis (reference value: 17.24 %); assay type: functional
HeLa [10] = test: Cell cycle arrest in human HeLa cells assessed as accumulation of cells at G2/M phase at 5 uM after 48 hrs by RNase/PI-staining based flow cytometric analysis (reference value: 11.69 %); assay type: functional
HeLa [11] = test: Cell cycle arrest in human HeLa cells assessed as accumulation of cells at G2/M phase at 10 uM after 48 hrs by RNase/PI-staining based flow cytometric analysis (reference value: 11.69 %); assay type: functional
HeLa [12] = test: Cell cycle arrest in human HeLa cells assessed as accumulation of cells at G2/M phase at 20 uM after 48 hrs by RNase/PI-staining based flow cytometric analysis (reference value: 11.69 %); assay type: functional
HeLa [13] = test: Induction of apoptosis in human HeLa cells assessed as accumulation of […] cells at 5 uM after 48 hrs by Annexin V/propidium iodide staining based assay (reference value: 0 %); assay type: functional
How it was run: (§2)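 HeLa cells were seeded at 2 × 10^5 per well in six-well plates and left overnight. They were then treated with 5, 10 or 20 µM for 48 h. Annexin V-FITC/PI staining was done with a commercial kit per its instructions. Early and late apoptotic fractions are given as cumulative percentages relative to untreated control.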

HeLa [14] = test: Induction of apoptosis in human HeLa cells assessed as necrotic cells at 10 uM after 48 hrs by Annexin V/propidium iodide staining based assay (reference value: 0 %); assay type: functional; how it was run: as §2
HeLa [15] = test: Induction of apoptosis in human HeLa cells assessed as necrotic cells at 20 uM after 48 hrs by Annexin V/propidium iodide staining based assay (reference value: 0 %); assay type: functional; how it was run: as §2
HeLa [16] = test: Induction of apoptosis in human HeLa cells assessed as viable cells at 5 uM after 48 hrs by Annexin V/propidium iodide staining based assay (reference value: 95.03 %); assay type: functional; conditions: read-out: Activity; how it was run: as §2
HeLa [17] = test: Induction of apoptosis in human HeLa cells assessed as viable cells at 10 uM after 48 hrs by Annexin V/propidium iodide staining based assay (reference value: 95.03 %); assay type: functional; conditions: read-out: Activity; how it was run: as §2
HeLa [18] = test: Induction of apoptosis in human HeLa cells assessed as viable cells at 20 uM after 48 hrs by Annexin V/propidium iodide staining based assay (reference value: 95.03 %); assay type: functional; conditions: read-out: Activity; how it was run: as §2
HeLa [19] = test: Induction of apoptosis in human HeLa cells assessed as early apoptotic cells at 5 uM after 48 hrs by Annexin V/propidium iodide staining based assay (reference value: 3.22 %); assay type: functional; how it was run: as §2
HeLa [20] = test: Induction of apoptosis in human HeLa cells assessed as early apoptotic cells at 10 uM after 48 hrs by Annexin V/propidium iodide staining based assay (reference value: 3.22 %); assay type: functional; how it was run: as §2
HeLa [21] = test: Induction of apoptosis in human HeLa cells assessed as early apoptotic cells at 20 uM after 48 hrs by Annexin V/propidium iodide staining based assay (reference value: 3.22 %); assay type: functional; how it was run: as §2
HeLa [22] = test: Induction of apoptosis in human HeLa cells assessed as late apoptotic cells at 5 uM after 48 hrs by Annexin V/propidium iodide staining based assay (reference value: 1.75 %); assay type: functional; how it was run: as §2
HeLa [23] = test: Induction of apoptosis in human HeLa cells assessed as late apoptotic cells at 10 uM after 48 hrs by Annexin V/propidium iodide staining based assay (reference value: 1.75 %); assay type: functional; how it was run: as §2
HeLa [24] = test: Induction of apoptosis in human HeLa cells assessed as late apoptotic cells at 20 uM after 48 hrs by Annexin V/propidium iodide staining based assay (reference value: 1.75 %); assay type: functional; how it was run: as §2
HeLa [25] = test: Induction of apoptosis in human HeLa cells assessed as decrease in Bcl-2 protein expression after 48 hrs by Western blot analysis; assay type: functional, cell-based
How it was run: (§3)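 HeLa cells were treated 48 h with 12.5, 25 or 50 µM, or with DMSO vehicle. Cells were lysed 30 min in RIPA buffer with protease inhibitor cocktail and spun at 12,000 rpm for 15 min at 4 °C. Proteins were run on 6-15% SDS-PAGE and moved to nitrocellulose. Membranes were blocked in 5% non-fat milk in TBS, probed with primary and secondary antibodies, and imaged by chemiluminescence.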

HeLa [26] = test: Induction of apoptosis in human HeLa cells assessed as increase in Bax protein expression after 48 hrs by Western blot analysis; assay type: functional, cell-based; how it was run: as §3
HeLa [27] = test: Induction of apoptosis in human HeLa cells assessed as increase in cleaved caspase 3 protein expression after 48 hrs by Western blot analysis; assay type: functional, cell-based; how it was run: as §3
HeLa [28] = test: Induction of apoptosis in human HeLa cells assessed as decrease in protected caspase 3 protein expression after 48 hrs by Western blot analysis; assay type: functional, cell-based; how it was run: as §3
[29] = biological target: T1, Heat shock protein HSP90 (Homo sapiens); test: Inhibition of Hsp90 in human Hela cells assessed as down regulation of Hsp90 protein expression at 12.5 uM to 50 uM after 48 hrs by Western blot analysis; assay type: cell-based; how it was run: as §3
HeLa [30] = test: Induction of apoptosis in human HeLa cells assessed as increase in ratio of Bax to Bcl-2 protein expression 12.5 to 50 uM after 48 hrs by Western blot analysis; assay type: functional, cell-based; how it was run: as §3

c1ccc(-c2ccc(/N=C3\CCC[C@@H]4[C@H]5CCCN6CCC[C@@H](CN34)[C@@H]56)cc2)cc1
IC50 (HeLa [1]): 23.7 µM | IC50 (HepG2): 11 µM | IC50 (MDA-MB-231): 24.6 µM | ΔTm [2]: -4.91 °C

Nc1c2c(nc3ccc(C(F)(F)F)cc13)N1C[C@@H]3CCCN4CCC[C@@H]([C@H]34)[C@H]1CC2
Activity (HeLa [3]): 26.67% | IC50 (HeLa [1]): 19.6 µM | IC50 (HepG2): 16.1 µM | IC50 (MDA-MB-231): 22.1 µM | Activity (HeLa [4]): 65.53% | Activity (HeLa [5]): Dose-dependent effect | Activity (HeLa [6]): 62.47% | Activity (HeLa [7]): 56.95% | Activity (HeLa [8]): 21.64% | Activity (HeLa [9]): 40.12% | Activity (HeLa [10]): 12.83% | Activity (HeLa [11]): 10.86% | Activity (HeLa [12]): 2.93% | Activity (HeLa [13]): 8.79% | Activity (HeLa [14]): 4.06% | Activity (HeLa [15]): 2.62% | viability at 5 µM (HeLa [16]): 72% | viability at 10 µM (HeLa [17]): 50.1% | viability at 20 µM (HeLa [18]): 38.1% | Activity (HeLa [19]): 17.51% | Activity (HeLa [20]): 28.57% | Activity (HeLa [21]): 38.07% | Activity (HeLa [22]): 8.79% | Activity (HeLa [23]): 17.3% | Activity (HeLa [24]): 21.17% | Activity (HeLa [25]): Dose-dependent effect | Activity (HeLa [26]): Dose-dependent effect | Activity (HeLa [27]): Dose-dependent effect | Activity (HeLa [28]): Dose-dependent effect | inhibition [29]: Active | Activity (HeLa [30]): Active | ΔTm [2]: 10.9 °C

Nc1c2c(nc3ccc(Br)cc13)N1C[C@@H]3CCCN4CCC[C@@H]([C@H]34)[C@H]1CC2
IC50 (HeLa [1]): 6.9 µM | IC50 (HepG2): 9.7 µM | IC50 (MDA-MB-231): 9.7 µM | ΔTm [2]: -7.58 °C

CC(C)c1ccc(/N=C2\CCC[C@@H]3[C@H]4CCCN5CCC[C@@H](CN23)[C@@H]45)cc1
IC50 (HeLa [1]): 93.3 µM | IC50 (HepG2): 96.6 µM | IC50 (MDA-MB-231): 77.5 µM | ΔTm [2]: -1.24 °C

Cc1ccc2nc3c(c(N)c2c1)CC[C@@H]1[C@H]2CCCN4CCC[C@@H](CN31)[C@@H]24
IC50 (HeLa [1]): 13.4 µM | IC50 (HepG2): 9.2 µM | IC50 (MDA-MB-231): 16.9 µM | ΔTm [2]: -4.27 °C

Cc1c(/N=C2\CCC[C@@H]3[C@H]4CCCN5CCC[C@@H](CN23)[C@@H]45)cccc1[N+](=O)[O-]
IC50 (HeLa [1]): > 100 µM | IC50 (HepG2): 86.1 µM | IC50 (MDA-MB-231): > 100 µM | ΔTm [2]: -1.06 °C

c1ccc(/N=C2\CCC[C@@H]3[C@H]4CCCN5CCC[C@@H](CN23)[C@@H]45)cc1
IC50 (HeLa [1]): > 100 µM | IC50 (HepG2): > 100 µM | IC50 (MDA-MB-231): > 100 µM | ΔTm [2]: -0.57 °C

O=C1CCC[C@@H]2[C@H]3CCCN4CCC[C@@H](CN12)[C@@H]34 [MATRINE]
IC50 (HeLa [1]): 4330 µM | IC50 (HepG2): 4510 µM | IC50 (MDA-MB-231): 5370 µM | ΔTm [2]: 0.04 °C

Nc1c2c(nc3ccccc13)N1C[C@@H]3CCCN4CCC[C@@H]([C@H]34)[C@H]1CC2
IC50 (HeLa [1]): 23.3 µM | IC50 (HepG2): 14.3 µM | IC50 (MDA-MB-231): 22.2 µM | ΔTm [2]: -3.12 °C
